The results in this text go back to PubChem BioAssay.

Activity calls are given as the source filed them.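 Rule for the calls, unless noted: active = GFP response above 150% of the DMSO level; inconclusive = fewer than 70 events counted for a yeast strain; inactive = the rest.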

Experiment [1] can be described thus: hit retest on RPL19A-GFP reporter strain – cell-based, S. cerevisiae, flow cytometry, cherry picks, mother/daughter gates, confirmation (AID 2270;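 active = GFP response below 50% of the DMSO control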). The conditions noted are these: 3 h, at 10 µM, stronger effect = lower value, 100 = same GFP as DMSO wells.
The nature of experiment [2]: yeast TOR pathway reporter LAP4-GFP change – cell-based, cherry picks, flow cytometry, mother/daughter gates, confirmation (AID 2271;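 active = GFP response above 150% of the DMSO control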;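 note: ratio of sample to DMSO plate mean so 100% equals DMSO level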). Particulars: S. cerevisiae LAP4-GFP strain, 3 h, at 10 µM, stronger effect = higher value, 100 means same as DMSO control. The essentials:
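System – GFP-fusion yeast strain · Amount – 0.2 OD600 cells · Buffer or medium – SC growth medium · Dosing – single test-compound dose, 10 µM final · Schedule – 3 h treatment at 30 °C with rotation · Detection – GFP by flow cytometry · Read-out – per-gate (all, mother, daughter) GFP response vs DMSO · Benchmarks – positive rapamycin (400 ng/mL), negative DMSO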

Experiment [3] can be described thus: TOR pathway reporter MEP2-GFP, retest of hits – S. cerevisiae, flow cytometry GFP, cherry picks, confirmation (AID 2272;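 active = GFP response above 150% of the DMSO control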;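 note: ratio of well signal to plate DMSO mean so 100% equals DMSO level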). Particulars: S. cerevisiae MEP2-GFP strain, 3 h, at 10 µM, stronger effect = higher value. Background: Flow cytometry measures light scatter and fluorescence of single cells or particles in a stream.
Experiment [4] can be described thus: yeast AGP1-GFP fluorescence change, single-dose – cell-based, flow cytometry, S. cerevisiae, cherry picks, confirmation (AID 2273).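 Note: median GFP channel fluorescence over the whole cell population gate.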 Particulars: S. cerevisiae AGP1-GFP strain, 3 h, at 10 µM.
A short description of experiment [5]: TOR pathway CIT2 reporter hit retest – S. cerevisiae, GFP fusion, cherry picks, mother/daughter gates, confirmation (AID 2274). The conditions noted are these: S. cerevisiae CIT2-GFP strain, flow cytometry, 3 h, at 10 µM, stronger effect = higher value.
[6] abbreviates: measured here: daughter cell gate.
Where [7] appears, read: measured here: mother cell gate.
[8] abbreviates: measured here: daughter cell gate response.
Where [9] appears, read: measured here: mother cell gate response.

With `Cc1ccsc1/C=N/Nc1ncc(Cl)cc1Cl`, the GFP response vs DMSO in experiment [1] is 97% (inactive); in experiment [1] (setting [6]), 94.2%; in experiment [1] (setting [7]), 85.8%; in experiment [3], 109% (inactive). In addition, the GFP response relative to DMSO in experiment [2] is 177% (active); in experiment [2] (setting [8]) it was 107%; in experiment [2] (setting [9]) it was 189%. Moreover, the GFP response, % of DMSO was 83.7% (inactive) in experiment [4], 100% (inactive) in experiment [5], 101% in experiment [5] (setting [6]) and 84.6% in experiment [5] (setting [7]).
As for `N#C/C(=C\c1c(N2CCN(c3ccccc3)CC2)nc2ccccn2c1=O)C(N)=O`, the GFP response vs DMSO in experiment [1] was 104% (inactive); in experiment [1] (setting [6]) it was 99.1%; in experiment [1] (setting [7]), 99.3%; in experiment [3], 105% (inactive). Further, the figures for the GFP response relative to DMSO in experiment [2], in experiment [2] (setting [8]) and in experiment [2] (setting [9]) were 97% (inactive), 97.5% and 98.4%, respectively. In addition, the GFP response, % of DMSO was 106% (inactive) in experiment [4], 98.8% (inactive) in experiment [5], 99.2% in experiment [5] (setting [6]) and 88.2% in experiment [5] (setting [7]).
Consider `CCCCc1nnc(NC(=O)c2nc3nccc(C)n3n2)s1`, for which the GFP response vs DMSO in experiment [1] was 98.7% (inactive); in experiment [1] (setting [6]), 98.3%; in experiment [1] (setting [7]), 99.8%; in experiment [3], 106% (inactive). The figures for the GFP response relative to DMSO in experiment [2], in experiment [2] (setting [8]) and in experiment [2] (setting [9]) were 96.5% (inactive), 95% and 96.5%, respectively. Moreover, the GFP response, % of DMSO in experiment [4] is 104% (inactive); in experiment [5], 109% (inactive); in experiment [5] (setting [6]), 109%; in experiment [5] (setting [7]), 110%.
Regarding `Cc1cc(=O)n2c3c(sc2n1)C(=O)N(Cc1ccccc1)C3=O`, the GFP response vs DMSO in experiment [1] is 94.3% (inactive); in experiment [1] (setting [6]) it was 94.5%; in experiment [1] (setting [7]), 94%; in experiment [3], 103% (inactive). The GFP response relative to DMSO in experiment [2] is 152% (active); in experiment [2] (setting [8]), 140%; in experiment [2] (setting [9]), 161%. In addition, the GFP response, % of DMSO is 105% (inactive) in experiment [4], 81% (inactive) in experiment [5], 87.3% in experiment [5] (setting [6]) and 74.8% in experiment [5] (setting [7]).
For the compound `O=[N+]([O-])c1cnc(Sc2ccncn2)s1`, the GFP response vs DMSO in experiment [1] is 102% (inactive); in experiment [1] (setting [6]), 105%; in experiment [1] (setting [7]) it was 99.2%; in experiment [3], 141% (inactive). Further, the GFP response relative to DMSO was 166% (active) in experiment [2], 148% in experiment [2] (setting [8]) and 182% in experiment [2] (setting [9]). Moreover, the GFP response, % of DMSO in experiment [4] was 111% (inactive); in experiment [5], 113% (inactive); in experiment [5] (setting [6]), 124%; in experiment [5] (setting [7]), 102%.
In the case of `CC(=O)c1sc2nc(C)c3c(c2c1N)CCCC3`, the GFP response vs DMSO in experiment [1] was 89.4% (inactive); in experiment [1] (setting [6]) it was 88.5%; in experiment [1] (setting [7]), 89.3%; in experiment [3], 101% (inactive). The values for the GFP response relative to DMSO in experiment [2], in experiment [2] (setting [8]) and in experiment [2] (setting [9]) were 111% (inactive), 104% and 115%, respectively. For the same compound, the GFP response, % of DMSO is 98.2% (inactive) in experiment [4], 91.7% (inactive) in experiment [5], 88.7% in experiment [5] (setting [6]) and 92.6% in experiment [5] (setting [7]).
On to `S=C(Nc1ccc(Cl)cc1)Nc1ccc2cn[nH]c2c1`, for which the GFP response vs DMSO in experiment [1] is 93.9% (inactive); in experiment [1] (setting [6]) it was 96.3%; in experiment [1] (setting [7]), 93.3%; in experiment [3], 101% (inactive). The GFP response relative to DMSO in experiment [2] was 106% (inactive); in experiment [2] (setting [8]), 108%; in experiment [2] (setting [9]), 105%. Also, the GFP response, % of DMSO in experiment [4] was 104% (inactive); in experiment [5] it was 103% (inactive); in experiment [5] (setting [6]) it was 100%; in experiment [5] (setting [7]) it was 104%.
Take `CC(=O)Nc1cccc(/C(C)=N/NC(=O)c2ccccc2Cl)c1`: the GFP response vs DMSO in experiment [1] is 98.2% (inactive); in experiment [1] (setting [6]) it was 97.9%; in experiment [1] (setting [7]), 98.7%; in experiment [3] it was 100% (inactive). Besides, the GFP response relative to DMSO in experiment [2] is 102% (inactive); in experiment [2] (setting [8]) it was 102%; in experiment [2] (setting [9]) it was 99.3%. The GFP response, % of DMSO is 101% (inactive) in experiment [4], 99.7% (inactive) in experiment [5], 101% in experiment [5] (setting [6]) and 99.7% in experiment [5] (setting [7]).
`COc1cc(/C=C/c2ccc3c(Br)cc(Br)c(O)c3n2)ccc1O`: the GFP response vs DMSO was 101% (inactive) in experiment [1], 107% in experiment [1] (setting [6]), 102% in experiment [1] (setting [7]) and 108% (inactive) in experiment [3]. Also, the GFP response relative to DMSO is 107% (inactive) in experiment [2], 106% in experiment [2] (setting [8]) and 108% in experiment [2] (setting [9]). Besides, the GFP response, % of DMSO in experiment [4] was 98.6% (inactive); in experiment [5], 99.7% (inactive); in experiment [5] (setting [6]), 105%; in experiment [5] (setting [7]) it was 89.8%.
With `COc1ccc(N/N=C(\C#N)C(N)=O)cc1`, the GFP response vs DMSO was 83.7% (inactive) in experiment [1], 64.6% in experiment [1] (setting [6]), 83.7% in experiment [1] (setting [7]) and 141% (inactive) in experiment [3]. The GFP response relative to DMSO in experiment [2] is 166% (active); in experiment [2] (setting [8]) it was 136%; in experiment [2] (setting [9]) it was 185%. Also, the GFP response, % of DMSO is 125% (inactive) in experiment [4], 136% (inactive) in experiment [5], 114% in experiment [5] (setting [6]) and 135% in experiment [5] (setting [7]).
`COc1ccc(Cl)cc1C(Nc1cccnc1)c1ccc2cccnc2c1O` (stereo unspecified): the GFP response vs DMSO in experiment [1] was 97% (inactive); in experiment [1] (setting [6]), 98.8%; in experiment [1] (setting [7]), 95.2%; in experiment [3], 116% (inactive). Also, the GFP response relative to DMSO was 121% (inactive) in experiment [2], 109% in experiment [2] (setting [8]) and 127% in experiment [2] (setting [9]). The GFP response, % of DMSO is 97.1% (inactive) in experiment [4], 109% (inactive) in experiment [5], 115% in experiment [5] (setting [6]) and 101% in experiment [5] (setting [7]).
Take `Cc1ccc(-n2nc(C)c3c(C)c(CCC(=O)O)c(C)nc32)cc1`: the GFP response vs DMSO in experiment [1] is 102% (inactive); in experiment [1] (setting [6]), 100%; in experiment [1] (setting [7]), 103%; in experiment [3] it was 96.8% (inactive). Moreover, the figures for the GFP response relative to DMSO in experiment [2], in experiment [2] (setting [8]) and in experiment [2] (setting [9]) were 101% (inactive), 101% and 100%, respectively. In addition, the GFP response, % of DMSO in experiment [4] is 100% (inactive); in experiment [5], 102% (inactive); in experiment [5] (setting [6]) it was 101%; in experiment [5] (setting [7]), 102%.
On to `O=C1CC(Sc2ncccn2)C(=O)N1c1ccccc1C(F)(F)F` (stereo unspecified), for which the GFP response vs DMSO in experiment [1] was 100% (inactive); in experiment [1] (setting [6]), 100%; in experiment [1] (setting [7]) it was 100%; in experiment [3], 100% (inactive). Besides, the GFP response relative to DMSO is 98.7% (inactive) in experiment [2], 102% in experiment [2] (setting [8]) and 99.3% in experiment [2] (setting [9]). In addition, the GFP response, % of DMSO in experiment [4] was 98.9% (inactive); in experiment [5] it was 96.5% (inactive); in experiment [5] (setting [6]), 96.5%; in experiment [5] (setting [7]), 97.7%.
Consider `CC1(C)CC(=O)C2=C(C1)OC1=C(C(=O)CC(C)(C)C1)C2c1ccc(O)cc1O`, for which the GFP response vs DMSO in experiment [1] was 104% (inactive); in experiment [1] (setting [6]) it was 105%; in experiment [1] (setting [7]) it was 99.8%; in experiment [3], 97.8% (inactive). Further, the results for the GFP response relative to DMSO in experiment [2], in experiment [2] (setting [8]) and in experiment [2] (setting [9]) were 143% (inactive), 139% and 143%, respectively. Besides, the GFP response, % of DMSO was 96.3% (inactive) in experiment [4], 95.2% (inactive) in experiment [5], 103% in experiment [5] (setting [6]) and 89.1% in experiment [5] (setting [7]).
In the case of `CCc1nnc(NC(=O)CSc2nnc(C3CCCCC3)n2-c2cccc(Cl)c2)s1`, the GFP response vs DMSO is 98.2% (inactive) in experiment [1], 98.5% in experiment [1] (setting [6]), 98.6% in experiment [1] (setting [7]) and 102% (inactive) in experiment [3]. Besides, the results for the GFP response relative to DMSO in experiment [2], in experiment [2] (setting [8]) and in experiment [2] (setting [9]) were 100% (inactive), 99.3% and 99.5%, respectively. Moreover, the GFP response, % of DMSO in experiment [4] was 101% (inactive); in experiment [5] it was 101% (inactive); in experiment [5] (setting [6]), 102%; in experiment [5] (setting [7]) it was 100%.
As for `O=C1C2C3C=CC(CNS(=O)(=O)c4ccccc4)(O3)C2C(=O)N1c1ccc(Cl)cc1` (stereo unspecified), the GFP response vs DMSO in experiment [1] was 102% (inactive); in experiment [1] (setting [6]) it was 103%; in experiment [1] (setting [7]) it was 102%; in experiment [3] it was 114% (inactive). In addition, the GFP response relative to DMSO in experiment [2] is 110% (inactive); in experiment [2] (setting [8]) it was 109%; in experiment [2] (setting [9]), 109%. The GFP response, % of DMSO in experiment [4] was 99.7% (inactive); in experiment [5], 111% (inactive); in experiment [5] (setting [6]) it was 113%; in experiment [5] (setting [7]), 108%.
